KCNQ1 act: potentiators or activators of human KCNQ1 potassium channel | P51787 | B-score at 10 µM | 310,000 compounds, 0.35% hits | CHO-K1 KCNQ1, thallium flux FluxOR fluorescence; hits give high values;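 active = fluorescence ratio B-score, a plate-corrected score, at least three library SD, with initial intensity B-score within 5 SD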
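Material: CHO-K1 cells stably expressing KCNQ1. Medium: assay buffer for compound exposure, DMSO matched across wells. Reagent: K+/Tl+ depolarizing stimulus. Compound dosing: single-concentration screen. Times: 37 °C overnight plating, 90-min dark dye load, 20-min compound pretreatment. Technique: FluxOR Tl+ flux fluorescence.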
KCNK3 inh: human KCNK3 channel inhibition, primary screen. O14649. CHO-KCNK3 thallium flux, FluxOR fluorescence; hits give low values. B-score at 10 µM. 340,000 compounds, 0.84% hits. AID 602410;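 active = B-score under library mean minus 4 SD, starting fluorescence ratio at most library mean plus 5 SD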;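 also: more negative B-score means stronger inhibition of thallium flux through KCNK3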
hERG rescue: shields human hERG channel from block by proarrhythmic agents; CHO-hERG, FluxOR thallium flux, dofetilide IC70 present; activation (rescue from dofetilide block), less the hit threshold, % at 10 µM; 310,000 compounds, 0.51% hits; AID 1511;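 active = activation above the mean of controls blocked by dofetilide plus 5 SD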;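 also: thallium influx through hERG after potassium depolarization seen as dye fluorescence rise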
KCNK9 block: human KCNK9 channel inhibition; Q9NPC2; HEK293 KCNK9, FluxOR thallium flux fluorescence; hits give low values; B-score at 10 µM; 310,000 compounds, 1.2% hits; AID 488922;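 active = ratio B-score over 3 SD below the library mean, with starting fluorescence within 5 SD of its mean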;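 also: negative B-score means less thallium flux so channel inhibition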
Target sequence (Q9NPC2 whole entry, looked up): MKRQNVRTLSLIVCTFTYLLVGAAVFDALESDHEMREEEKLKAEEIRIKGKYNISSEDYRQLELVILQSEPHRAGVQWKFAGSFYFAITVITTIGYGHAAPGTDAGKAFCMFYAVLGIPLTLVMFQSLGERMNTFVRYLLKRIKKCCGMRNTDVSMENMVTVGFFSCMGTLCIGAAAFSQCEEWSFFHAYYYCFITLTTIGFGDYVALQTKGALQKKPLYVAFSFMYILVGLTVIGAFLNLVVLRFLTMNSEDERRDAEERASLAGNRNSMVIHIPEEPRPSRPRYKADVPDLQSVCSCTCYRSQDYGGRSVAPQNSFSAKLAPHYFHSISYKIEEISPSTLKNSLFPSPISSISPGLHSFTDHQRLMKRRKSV
KCNQ1 inh: human KCNQ1 channel inhibition; P51787; CHO-K1 KCNQ1, FluxOR thallium flux fluorescence; hits give high values; B-score at 10 µM; 310,000 compounds, 1.3% hits;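 active = compounds whose thallium flux B-score, printed positive for inhibition, exceeds three library SD while starting fluorescence stays within three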;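 also: channel opened by potassium depolarization with thallium stimulus after 20 min compound exposure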
KCNK9 block conf: confirmation of human KCNK9 potassium channel inhibitors; shares compounds with KCNK9 block; HEK293 KCNK9 cells, FluxOR thallium flux fluorescence; inhibition, % at 10 µM; 4,900 compounds, 43% hits;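 active = thallium signal inhibited by more than 5 SD of the compound-free buffer control wells, on both duplicate plates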
Kir21 sel: mouse Kir2.1 off-target activity of KCNK9 modulators; shares compounds with KCNK9 block; Kir2.1 cells, FluxOR thallium flux fluorescence; inhibition, % at 10 µM; 4,900 compounds, 4% hits;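 active = thallium signal drop more than 5 SD beyond the mean of the no-compound control wells, seen in both duplicate plates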;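 also: signal is fluorescence rise after thallium addition divided by baseline fluorescence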
HEK293 Tl ctr: second counter-screen for KCNK9 modulators: effect in non-induced cells. shares compounds with KCNK9 block. non-induced KCNK9-HEK293, FluxOR thallium flux. inhibition, % at 10 µM. 4,900 compounds, 40% hits. AID 492997;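 active = thallium signal drop beyond 5 SD of the untreated control mean, on both duplicate plates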
A number is an active result; - = inactive; . = no result given. Sampled rows, rich in hits. Any-hit rate of the full collection: about 3.1%.

SMILES	KCNQ1 act	KCNK3 inh	hERG rescue	KCNK9 block	KCNQ1 inh	KCNK9 block conf	Kir21 sel	HEK293 Tl ctr
O=C(N/N=C/c1c[nH]c2ccc(Br)cc12)c1ccn(Cc2ccc(Cl)cc2)n1	-	-	-	-14.9	-	49.0%	-	-
CCN(CC)c1ccc(S(=O)(=O)N2CCOCC2)cc1NC(=O)COC(=O)C1=COCCO1	.	-	.	.	.	.	.	.
CCn1c(=NC(=O)CSC(C)=O)sc2cc(OC)ccc21	-	-	-	-14	-	60%	-	32%
FCCCOc1ccc(/C=N/OCc2ccc(Cl)cc2Cl)cc1	-	-	-	-	-	-	-	-
Fc1ccccc1Cc1noc(CN2CCN(C/C=C/c3ccccc3)CC2)n1	-	-	-	-	-	-	-	-
CC(C)CN(C(=O)COC(=O)CNC(=O)c1ccccc1)c1c(N)n(Cc2ccccc2)c(=O)[nH]c1=O	-	-	-	-	-	.	.	.
CCCNC(=O)c1onc(CSc2ccc(Cl)cc2)c1C(=O)NCC1CC1	-	-	-	-	-	-	-	-
COc1ccc(-c2n(Cc3ccccc3)c3ccccc3[n+]2Cc2ccccc2)cc1	-	-	-	-11	8	-	43%	-
Cc1ccc(C(C)NC(=O)c2cc3cc(Br)ccc3oc2=N)cc1 (centres undefined)	-	-	-	-	7	-	-	-
c1ccc(-c2csc3ncnc(N4CCc5ccccc5C4)c23)cc1	-	-	-	-10.9	-	55.0%	-	38.0%
CN(C)C(=O)CN1C(=O)C2CC=C(Cl)CC2C1=O (centres undefined)	-	-	-	-	-	.	.	.
Cc1ccc(C(=O)N2CCOCC2)cc1S(=O)(=O)Nc1cccc(C)c1C	-	-	-	-	-	.	.	.
C[C@H](CO)N1C[C@H](C)[C@@H](CN(C)C(=O)Nc2ccc3c(c2)OCO3)Oc2c(NC(=O)Nc3ccc(C(F)(F)F)cc3)cccc2C1=O	.	-	.	.	.	.	.	.
Cc1cc2occ(CC(=O)N(C)CC(=O)Nc3ccc(F)cc3)c2cc1C	-	-	-	-	-	.	.	.
Cc1ccc(Nc2c(O)nc[nH]c2=O)cc1	.	-	.	.	.	.	.	.
CC(C)(C)NC(=O)C(=O)NNC(=O)c1ccccc1Br	-	-	-	-	-	.	.	.
COc1ccccc1C(c1nnnn1C(C)(C)C)N1CCCCCC1 (centres undefined)	-	-	-	-8.94	-	30.5%	-	28.5%
Cc1ccc(N/C(N)=N/c2nc(C)cc(C)n2)cc1	-	-	-	-	-	.	.	.
O=C1C(Cc2ccccc2)Nc2ncnc(N3CCCCC3)c2N1Cc1ccc(Cl)cc1 (centres undefined)	-	-	-	-17.4	-	75.5%	-	33.5%
COc1ccc(S(=O)(=O)N2CCOCC2)cc1NC(=O)C1CC1	.	-	.	.	.	.	.	.
CCOC(=O)C1CCN(C(=O)c2oc3ccc(S(=O)(=O)N4CC(C)CC(C)C4)cc3c2C)CC1 (centres undefined)	-	-	-	-	-	-	-	-
CCN(CC(=O)Nc1cc(Cl)ccc1C)C(=O)Cc1sc(C)nc1-c1ccc(F)cc1	-	-9.73	-	-9.8	-	-	-	30.0%
COC(=O)c1cc(=O)n(CCc2ccccc2F)c(=Nc2ccc(F)c(Cl)c2)s1	-	-	-	-14	-	44%	-	36%
COc1ccc(Br)cc1C(=O)Nc1cccc(-c2nnc(-c3ccco3)o2)c1	-	-	-	-12	-	60%	-	-
CCSCC1COC(c2cccn2Cc2ccc(C)cc2)=N1 (centres undefined)	-	-	-	-	-	-	-	26%
SMILES	KCNQ1 act	KCNK3 inh	hERG rescue	KCNK9 block	KCNQ1 inh	KCNK9 block conf	Kir21 sel	HEK293 Tl ctr
CC1=NN(c2ccc(C(=O)O)cc2)C(=O)/C1=C/c1ccc(-c2ccccc2F)o1	-	-	-	-	-	-	-	-
COc1ccc(C(=O)N/C(=C\c2cn(S(=O)(=O)N(C)C)c3ccccc23)C(=O)NCCCN2CCOCC2)cc1	-	-	-	-	-	.	.	.
CC(/C=C1\SC(=S)N(NS(=O)(=O)c2ccc(C)cc2)C1=O)=C\c1ccccc1	39	-	-	-	-	-	-	-
Cc1nn2c(NCc3ccccn3)cc(C(C)C)nc2c1-c1ccccc1	-	-	-	-	-	.	.	.
COc1ccc(/C=C/c2nc(-c3ccccc3O)n[nH]2)cc1OC	-	-	-	-	-	-	-	-
CC(=O)Nc1ccc(S(=O)(=O)N(C)CC(=O)OCC(=O)N(C)C2CCS(=O)(=O)C2)cc1 (centres undefined)	-	-	-	-	-	.	.	.
Cc1cc(C(=O)Nc2ccc(F)c(Cl)c2)on1	-	-	-	-	-	.	.	.
CCNC(=S)N1CCC(C(O)(c2ccccc2)c2ccccc2)CC1	-	-	-	-	-	.	.	.
CCN1C(=O)[C@H]2[C@@H](c3ccc(-c4cccc(Cl)c4)c(OC)c3)N[C@@](CC(C)C)(C(=O)OC)[C@H]2C1=O	-	-	-	-9.89	-	43.5%	-	44.0%
O=C1OC(OC2CCCCC2)(c2ccccc2)c2ccccc21 (centres undefined)	-	-	-	-18	-	76%	-	60%
C[C@H](CO)N1C[C@H](C)[C@@H](CN(C)Cc2ccc(-c3ccccc3)cc2)Oc2c(NC(=O)Nc3ccc4c(c3)OCO4)cccc2C1=O	.	-	.	.	.	.	.	.
COC(=O)c1ccc(COc2ccccc2/C=C(\C#N)C(=O)Nc2c(C)cccc2C)cc1	-	-	-	-13	-	76%	-	34%
CC(NC(=O)c1cc2cc(Br)ccc2oc1=N)c1ccccc1 (centres undefined)	-	-	-	-	-	-	-	-
C/C(CCc1oc2ccccc2c1-c1ccc(C)o1)=N/O	-	-	-	-	-	.	.	.
CCCCN(C)C(=O)CSc1nc(NCc2ccc(OC)cc2)c2ccccc2n1	-	-	-	-	-	-	-	-
CCOC(=O)C1=C(C)N=C2SC(C)C(=O)N2C1c1ccccc1 (centres undefined)	-	-	-	-	-	.	.	.
CCOc1ccc(OCC)c(NC(=O)CN2CCN(c3cccc(C)c3)CC2)c1	-	-	-	-	-	.	.	.
CCOC(=O)C1=C(COC(=O)[C@H](C)NS(=O)(=O)c2ccc(NC(C)=O)cc2)NC(=O)NC1C (some centres undefined)	.	-	.	.	.	.	.	.
O=C(Nc1cccc(NC(=O)c2cccs2)c1)c1ccc(Br)cc1	-	-	-	-	-	.	.	.
CC(C(=O)NC1CCCC1)N(C(=O)c1ccc(-c2ccccc2)[nH]1)c1ccccc1F (centres undefined)	-	-	-	-	6	-	-	-
CC(=O)N1CCCc2cc(S(=O)(=O)N3CCCC(C(=O)N4CCN(c5cc(C)ccc5C)CC4)C3)ccc21 (centres undefined)	-	-	-	-	-	-	-	-
Cc1cc(C)cc(C(=O)N2CC(C)SC2=Nc2cccc(S(=O)(=O)N(C)C)c2)c1 (centres undefined)	-	-	-	-12	-	64%	-	34%
COc1cccc(OC)c1CN1CCCC(C(=O)c2ccccc2SC)C1 (centres undefined)	-	-	-	-	-	-	-	-
Cn1c(CC(=O)Nc2ccccc2)c(Sc2ccccc2)c2ccccc21	-	-	-	-	-	-	-	-

Screening data (PubChem)
